Source: ChEMBL document CHEMBL1221207, “Expanding the promiscuity of a natural-product glycosyltransferase by directed evolution” (Nat Chem Biol, 2007)
Changes are numbered by the printed parent chain.

Legend:
[1] = system: T1, Oleandomycin glycosyltransferase (Streptomyces antibioticus), Q53685 [P67T,S132F,A242V]; experiment: Activity of Streptomyces antibioticus OleD P67T/S132F/A242V mutant assessed as conversion rate of compound to produce glucoside 3 using NDP sugar UDP-6-azido-glucose after 3 hrs by HPLC
T1 sequence (whole entry): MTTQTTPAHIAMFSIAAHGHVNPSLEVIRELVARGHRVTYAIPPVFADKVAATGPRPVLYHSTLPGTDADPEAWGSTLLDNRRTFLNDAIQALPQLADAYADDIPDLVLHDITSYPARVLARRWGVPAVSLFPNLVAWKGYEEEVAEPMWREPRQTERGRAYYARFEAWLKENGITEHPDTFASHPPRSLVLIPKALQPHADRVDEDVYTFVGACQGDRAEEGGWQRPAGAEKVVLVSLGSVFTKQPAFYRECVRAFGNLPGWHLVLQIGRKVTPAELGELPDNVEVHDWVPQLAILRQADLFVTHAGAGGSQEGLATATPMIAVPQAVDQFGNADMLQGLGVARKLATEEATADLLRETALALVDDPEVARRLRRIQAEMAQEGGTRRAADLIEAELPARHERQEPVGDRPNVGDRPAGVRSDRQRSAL
Summary of the method: (§1)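 End-point donor-specificity assay with purified OleD enzyme. Percentage conversion was read after 3 h. Quenched reactions were run by reverse-phase C18 HPLC with a 10–90% CH3CN gradient in 0.1% formic acid/H2O over 20 min at 1 ml min–1, with detection at 254 nm. Products were identified by LC-MS, by comparison to standards where available, and by fluorescence.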

[2] = system: T2, Oleandomycin glycosyltransferase (Streptomyces antibioticus), Q53685 [S132F]; experiment: Activity of Streptomyces antibioticus OleD S132F mutant assessed as conversion rate of compound to produce glucoside 3 using NDP sugar donor UDP-6-deoxy-glucose after 3 hrs by HPLC; summary of the method: as §1
T2 sequence (whole entry): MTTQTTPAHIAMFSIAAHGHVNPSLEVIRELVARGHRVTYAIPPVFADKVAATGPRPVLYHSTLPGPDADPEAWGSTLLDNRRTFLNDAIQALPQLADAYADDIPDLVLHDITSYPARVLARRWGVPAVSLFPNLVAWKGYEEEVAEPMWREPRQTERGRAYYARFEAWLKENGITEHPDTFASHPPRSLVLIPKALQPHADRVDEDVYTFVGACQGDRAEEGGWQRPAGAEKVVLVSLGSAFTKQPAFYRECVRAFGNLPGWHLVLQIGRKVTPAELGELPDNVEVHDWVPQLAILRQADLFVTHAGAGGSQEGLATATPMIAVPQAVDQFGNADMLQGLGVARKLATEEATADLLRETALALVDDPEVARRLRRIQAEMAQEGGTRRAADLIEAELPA

[3] = system: T1, Oleandomycin glycosyltransferase (Streptomyces antibioticus), Q53685 [P67T,S132F,A242V]; experiment: Activity of Streptomyces antibioticus OleD P67T/S132F/A242V mutant assessed as as rate of glucoside formation measured as nanomoles of product formed per minute per mg of enzyme
[4] = system: T3, Oleandomycin glycosyltransferase (Streptomyces antibioticus), Q53685 [A242V]; experiment: Activity of Streptomyces antibioticus OleD A242V mutant assessed as conversion rate of compound to produce glucoside 3 using NDP sugar donor UDP-6-azido-glucose after 3 hrs by HPLC; summary of the method: as §1
T3 sequence (whole entry): T1 sequence (whole entry) with T67P, F132S

[5] = system: T3, Oleandomycin glycosyltransferase (Streptomyces antibioticus), Q53685 [A242V]; experiment: Activity of Streptomyces antibioticus OleD A242V mutant assessed as conversion rate of compound to produce glucoside 3 using NDP sugar donor UDP-6-deoxy-glucose after 3 hrs by HPLC; summary of the method: as §1
[6] = system: T2, Oleandomycin glycosyltransferase (Streptomyces antibioticus), Q53685 [S132F]; experiment: Activity of Streptomyces antibioticus OleD S132F mutant assessed as conversion rate of compound to produce glucoside 3 using NDP sugar donor UDP-glucose after 3 hrs by HPLC; summary of the method: as §1
[7] = system: T1, Oleandomycin glycosyltransferase (Streptomyces antibioticus), Q53685 [P67T,S132F,A242V]; experiment: Activity of Streptomyces antibioticus OleD P67T/S132F/A242V mutant assessed as conversion rate of compound to produce glucoside 3 using NDP sugar UDP-glucose after 3 hrs by HPLC; summary of the method: as §1
[8] = system: T1, Oleandomycin glycosyltransferase (Streptomyces antibioticus), Q53685 [P67T,S132F,A242V]; experiment: Activity of Streptomyces antibioticus OleD P67T/S132F/A242V mutant assessed as conversion rate of compound to produce glucoside 3 using NDP sugar donor UDP-3-amino-glucose after 3 hrs by HPLC; summary of the method: as §1
[9] = system: T2, Oleandomycin glycosyltransferase (Streptomyces antibioticus), Q53685 [S132F]; experiment: Activity of Streptomyces antibioticus OleD S132F mutant assessed as conversion rate of compound to produce glucoside 3 using NDP sugar donor UDP-6-azido-glucose after 3 hrs by HPLC; summary of the method: as §1
[10] = system: T1, Oleandomycin glycosyltransferase (Streptomyces antibioticus), Q53685 [P67T,S132F,A242V]; experiment: Activity of Streptomyces antibioticus OleD P67T/S132F/A242V mutant assessed as conversion rate of compound to produce glucoside 3 using NDP sugar donor UDP-2-amino-glucose after 3 hrs by HPLC; summary of the method: as §1
[11] = system: T1, Oleandomycin glycosyltransferase (Streptomyces antibioticus), Q53685 [P67T,S132F,A242V]; experiment: Activity of Streptomyces antibioticus OleD P67T/S132F/A242V mutant assessed as conversion rate of compound to produce glucoside 3 using NDP sugar donor UDP-4-deoxy-glucose after 3 hrs by HPLC; summary of the method: as §1
[12] = system: T3, Oleandomycin glycosyltransferase (Streptomyces antibioticus), Q53685 [A242V]; experiment: Activity of Streptomyces antibioticus OleD A242V mutant assessed as as rate of glucoside formation measured as nanomoles of product formed per minute per mg of enzyme
[13] = molecular target: T4, Oleandomycin glycosyltransferase (Streptomyces antibioticus) (UniProt Q53685); experiment: Activity of Streptomyces antibioticus wild-type OleD assessed as conversion rate of compound to produce glucoside 3 using NDP sugar UDP-glucose after 3 hrs by HPLC; summary of the method: as §1
T4 sequence (whole entry): T1 sequence (whole entry) with T67P, F132S, V242A

## Cc1cc(=O)oc2cc(O)ccc12
[1]
  Activity: 41%
[2]
  Activity: 10%
[3]
  Activity: 84 nmol/min
[4]
  Activity: 2%
[5]
  Activity: 6%
[6]
  Activity: 48%
[7]
  Activity: 96.4%
[8]
  Activity: 4%
[9]
  Activity: 1%
[10]
  Activity: 24%
[11]
  Activity: 22%
[12]
  Activity: 5.4 nmol/min
[13]
  Activity: 13.9%
